Data reported in ChEMBL document CHEMBL1781935, “Amberlite-IRA-402 (OH) ion exchange resin mediated synthesis of indolizines, pyrrolo [1,2-a] quinolines and isoquinolines: antibacterial and antifungal evaluation of the products” (2011).
Converted amounts (≈) assume the structure as drawn. The source made the active and inactive calls. The calls are words filed in the database; no cut-off is given here.

What was measured:
Vibrio cholerae [1] = assay: Antibacterial activity against Vibrio cholerae isolate 7201 at 10 to 80 ug/ml after overnight incubation by broth dilution method; assay type: functional, organism-based
Shigella dysenteriae [2] = assay: Antibacterial activity against Shigella dysenteriae isolate 3 at 10 to 80 ug/ml after overnight incubation by broth dilution method; assay type: functional, organism-based
Escherichia coli [3] = assay: Antibacterial activity against Escherichia coli ATCC 25938 at 10 to 80 ug/ml after overnight incubation by broth dilution method; assay type: functional, organism-based
Outline: (§1)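 Bactericidal testing with double-fold drug dilutions in Mueller-Hinton broth. Tubes inoculated with 1 ml suspension (2 × 10^6 cfu/ml) and shaken at 200 rpm at 37 °C for 24 h. Drug was added at mid-logarithmic growth. Viable colony counts were taken from 1.0 ml aliquots plated on nutrient agar.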

Pseudomonas aeruginosa [4] = assay: Antibacterial activity against Pseudomonas aeruginosa ATCC 27853 at 10 to 80 ug/ml after overnight incubation by broth dilution method; assay type: functional, organism-based; outline: as §1
Escherichia coli [5] = assay: Antibacterial activity against Escherichia coli ATCC 25938 at 1 to 1000 ug/ml after overnight incubation by disc diffusion method; assay type: functional
Outline: (§2)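 Disc diffusion on Mueller-Hinton agar. Plates seeded with 0.1 ml bacterial suspension (2 × 10^6 cfu/ml). Sterile 6 mm paper discs were impregnated with compound solutions at 1–1000 µg/ml and incubated at 37 °C overnight. Read-out was the diameter of the clear inhibition zone. Stocks were 1 mg/ml in 4% Tween 80 or 4% propylene glycol.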

Klebsiella pneumoniae [6] = assay: Antibacterial activity against Klebsiella pneumoniae isolate J/1/4 at 1 to 1000 ug/ml after overnight incubation by disc diffusion method; assay type: functional; outline: as §2
Staphylococcus aureus [7] = assay: Antibacterial activity against Staphylococcus aureus ATCC 25923 at 1 to 1000 ug/ml after overnight incubation by disc diffusion method; assay type: functional; outline: as §2
Pseudomonas aeruginosa [8] = assay: Antibacterial activity against Pseudomonas aeruginosa ATCC 27853 at 1 to 1000 ug/ml after overnight incubation by disc diffusion method; assay type: functional; outline: as §2
Vibrio cholerae [9] = assay: Antibacterial activity against Vibrio cholerae isolate 7201 at 1 to 1000 ug/ml after overnight incubation by disc diffusion method; assay type: functional
Vibrio cholerae [10] = assay: Antibacterial activity against Vibrio cholerae isolate 720 at 1 to 1000 ug/ml after overnight incubation by disc diffusion method; assay type: functional
Bacillus subtilis [11] = assay: Antibacterial activity against Bacillus subtilis UC564 at 1 to 1000 ug/ml after overnight incubation by disc diffusion method; assay type: functional; outline: as §2
Shigella dysenteriae [12] = assay: Antibacterial activity against Shigella dysenteriae isolate 3 at 1 to 1000 ug/ml after overnight incubation by disc diffusion method; assay type: functional
Enterococcus faecalis [13] = assay: Antibacterial activity against Enterococcus faecalis isolate 29212 at 1 to 1000 ug/ml after overnight incubation by disc diffusion method; assay type: functional; outline: as §2
Shigella flexneri [14] = assay: Antibacterial activity against Shigella flexneri DN13 at 1 to 1000 ug/ml after overnight incubation by disc diffusion method; assay type: functional; outline: as §2
Salmonella typhi [15] = assay: Antibacterial activity against Salmonella typhi DIRW at 1 to 1000 ug/ml after overnight incubation by disc diffusion method; assay type: functional, Salmonella enterica subsp. enterica serovar Typhi
Vibrio parahaemolyticus [16] = assay: Antibacterial activity against Vibrio parahaemolyticus isolate 72016 at 1 to 1000 ug/ml after overnight incubation by disc diffusion method; assay type: functional; outline: as §2
Micrococcus luteus [17] = assay: Antibacterial activity against Micrococcus luteus AGD1 at 1 to 1000 ug/ml after overnight incubation by disc diffusion method; assay type: functional; outline: as §2
Salmonella typhimurium [18] = assay: Antibacterial activity against Salmonella Typhimurium isolate 11 at 1 to 1000 ug/ml after overnight incubation by disc diffusion method; assay type: functional, organism-based; details: Salmonella enterica subsp. enterica serovar Typhimurium; outline: as §2
Staphylococcus aureus [19] = assay: Antibacterial activity against Staphylococcus aureus ATCC 25923 at 10 to 80 ug/ml after overnight incubation by broth dilution method; assay type: functional, organism-based; outline: as §1
Bacillus subtilis [20] = assay: Antibacterial activity against Bacillus subtilis UC564 at 10 to 80 ug/ml after overnight incubation by broth dilution method; assay type: functional, organism-based; outline: as §1
Escherichia coli [21] = assay: Antibacterial activity against Escherichia coli ATCC 25938; assay type: functional
Outline: (§3)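 MIC by broth and agar dilution. Broth: 0.1 ml suspension (2 × 10^6 cfu/ml) in Mueller-Hinton broth with test drug at 1–1000 µg/ml, 37 °C overnight. Agar: serial drug dilutions in Mueller-Hinton agar, spot-inoculated with 2 × 10^6 cfu/spot, 37 °C for 24 h. MIC was the lowest concentration with no visible growth. Antibiotic controls were included.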

Klebsiella pneumoniae [22] = assay: Antibacterial activity against Klebsiella pneumoniae isolate J/1/4; assay type: functional; outline: as §3
Staphylococcus aureus [23] = assay: Antibacterial activity against Staphylococcus aureus ATCC 25923; assay type: functional; outline: as §3
Pseudomonas aeruginosa [24] = assay: Antibacterial activity against Pseudomonas aeruginosa ATCC 27853; assay type: functional; outline: as §3
Vibrio cholerae [25] = assay: Antibacterial activity against Vibrio cholerae isolate 7201; assay type: functional
Bacillus subtilis [26] = assay: Antibacterial activity against Bacillus subtilis UC564; assay type: functional; outline: as §3
Shigella dysenteriae [27] = assay: Antibacterial activity against Shigella dysenteriae isolate 3; assay type: functional
Enterococcus faecalis [28] = assay: Antibacterial activity against Streptococcus faecalis isolate 29212; assay type: functional; outline: as §3
Shigella flexneri [29] = assay: Antibacterial activity against Shigella flexneri DN13; assay type: functional; outline: as §3
Salmonella typhi [30] = assay: Antibacterial activity against Salmonella typhi DIRW; assay type: functional, Salmonella enterica subsp. enterica serovar Typhi; details: Salmonella enterica
Vibrio parahaemolyticus [31] = assay: Antibacterial activity against Vibrio parahaemolyticus isolate 72016; assay type: functional; outline: as §3
Micrococcus luteus [32] = assay: Antibacterial activity against Micrococcus luteus AGD1; assay type: functional; outline: as §3
Salmonella typhimurium [33] = assay: Antibacterial activity against Salmonella Typhimurium isolate 11; assay type: functional, Salmonella enterica subsp. enterica serovar Typhimurium; details: Salmonella enterica; outline: as §3

| SMILES | diameter of the inhibition zone (DIZ) (Escherichia coli [5]) [mm] | diameter of the inhibition zone (DIZ) (Klebsiella pneumoniae [6]) [mm] | diameter of the inhibition zone (DIZ) (Staphylococcus aureus [7]) | diameter of the inhibition zone (DIZ) (Pseudomonas aeruginosa [8]) | diameter of the inhibition zone (DIZ) (Vibrio cholerae [9]) | diameter of the inhibition zone (DIZ) (Vibrio cholerae [10]) | diameter of the inhibition zone (DIZ) (Bacillus subtilis [11]) [mm] | diameter of the inhibition zone (DIZ) (Shigella dysenteriae [12]) | diameter of the inhibition zone (DIZ) (Enterococcus faecalis [13]) | diameter of the inhibition zone (DIZ) (Shigella flexneri [14]) | diameter of the inhibition zone (DIZ) (Vibrio parahaemolyticus [16]) | diameter of the inhibition zone (DIZ) (Micrococcus luteus [17]) | diameter of the inhibition zone (DIZ) (Salmonella typhimurium [18]) | MIC (Escherichia coli [21]) [µg/mL] | MIC (Klebsiella pneumoniae [22]) [µg/mL] | MIC (Staphylococcus aureus [23]) [µg/mL] | MIC (Pseudomonas aeruginosa [24]) [µg/mL] | MIC (Vibrio cholerae [25]) [µg/mL] | MIC (Bacillus subtilis [26]) [µg/mL] | MIC (Shigella dysenteriae [27]) [µg/mL] | other results |
| --- | --- | --- | --- | --- | --- | --- | --- | --- | --- | --- | --- | --- | --- | --- | --- | --- | --- | --- | --- | --- | --- |
| COC(=O)c1c(C(=O)OC)c2ccc3ccccc3n2c1C(=O)c1ccccc1 | 12.1 | 10 | inactive | inactive | inactive | inactive | 10.2 | 11.5 mm | 12 mm | inactive | inactive | inactive | inactive | > 500 | 64 (≈ 165 µM) | 500 (≈ 1290 µM) | > 500 | 500 (≈ 1290 µM) | 32 (≈ 82.6 µM) | 16 (≈ 41.3 µM) | Activity (Vibrio cholerae [1]): Active; Activity (Shigella dysenteriae [2]): Active; Activity (Escherichia coli [3]): Active; Activity (Pseudomonas aeruginosa [4]): Active; diameter of the inhibition zone (DIZ) (Salmonella typhi [15]): 7.5 mm; Activity (Staphylococcus aureus [19]): Active; Activity (Bacillus subtilis [20]): Active; MIC (Enterococcus faecalis [28]): 64 µg/mL (≈ 165 µM); MIC (Shigella flexneri [29]): 500 µg/mL (≈ 1290 µM); MIC (Salmonella typhi [30]): 128 µg/mL (≈ 330 µM); MIC (Vibrio parahaemolyticus [31]): > 500 µg/mL; MIC (Micrococcus luteus [32]): > 500 µg/mL; MIC (Salmonella typhimurium [33]): 500 µg/mL (≈ 1290 µM) |
| N#Cc1cc(C(=O)c2ccccc2)n2ccc3ccccc3c12 | 8 | 11 | 7.5 mm | 9.5 mm | 11 mm | 11 mm | 7.5 | inactive | inactive | inactive | inactive | inactive | inactive | 256 (≈ 864 µM) | 32 (≈ 108 µM) | 256 (≈ 864 µM) | 64 (≈ 216 µM) | 32 (≈ 108 µM) | 128 (≈ 432 µM) | > 500 | diameter of the inhibition zone (DIZ) (Salmonella typhi [15]; Salmonella enterica subsp. enterica serovar Typhi): inactive; MIC (Enterococcus faecalis [28]): > 500 µg/mL; MIC (Shigella flexneri [29]): > 500 µg/mL; MIC (Salmonella typhi [30]): > 500 µg/mL; MIC (Vibrio parahaemolyticus [31]): > 500 µg/mL; MIC (Micrococcus luteus [32]): > 500 µg/mL; MIC (Salmonella typhimurium [33]): > 500 µg/mL |
